Tests used:
Trichophyton rubrum = assay: In vitro evaluation of minimum inhibitory concentration against Trichophyton rubrum 90; format: functional; settings: Trichophyton rubrum; read-out: MIC
Procedure, shortened: (§1)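 Stocks are 800 μg/mL in 50% ethanol. Each plate gets 10 μL of inoculum at 10^5 cfu/mL. Incubation at 25 °C, 48 h for yeasts and 120 h for dermatophytes and molds. Organisms are ATCC strains or clinical isolates.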

Candida albicans [1] = assay: Evaluation of In vitro antifungal activity against Candida albicans 406 by broth macro dilution method; format: functional
Procedure, shortened: (§2)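 Yeast MIC and MFC by broth macrodilution per NCCLS M27-P in RPMI-1640 buffered with 0.165 M MOPS. Fluconazole in sterile water, other drugs in DMSO. C. parapsilosis ATCC 22019 is the reference strain in each run. MIC is the lowest concentration with turbidity ≤ the 80% inhibition standard. For MFC, 0.04 mL from clear tubes is plated on Sabouraud agar; MFC is the lowest concentration giving ≤1 colony.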

Mus sp. [2] = assay: In vivo evaluation of % survival rate after peroral administration on 7th day at dose 1 mg/kg; format: functional; settings: Mus sp., po
Candida parapsilosis [3] = assay: Evaluation of In vitro antifungal activity against Candida parapsilosis C292 by broth macro dilution method; format: functional; settings: Lodderomyces parapsilosis; procedure, shortened: as §2
Aspergillus flavus = assay: In vitro evaluation of minimum inhibitory concentration against Aspergillus flavus 19; format: functional; settings: Aspergillus flavus; read-out: MIC; procedure, shortened: as §1
Mus sp. [4] = assay: In vivo evaluation of % survival rate after peroral administration on 9th day at dose 1 mg/kg; format: functional; settings: Mus sp., po
Candida albicans [5] = assay: Evaluation of In vitro antifungal activity against Candida albicans 31 by broth macro dilution method; format: functional; procedure, shortened: as §2
Mus sp. [6] = assay: In vivo evaluation of % survival rate after peroral administration on 3rd day at dose 0.5 mg/kg; format: functional; settings: route oral
Candida albicans [7] = assay: Evaluation of In vitro antifungal activity against Candida albicans 76 by broth macro dilution method; format: functional; procedure, shortened: as §2
[8] = tested on: Meyerozyma guilliermondii; assay: In vitro evaluation of minimum inhibitory concentration against Candida guilliermondii 26; format: functional; settings: Meyerozyma guilliermondii; read-out: MIC; procedure, shortened: as §1
Cryptococcus neoformans [9] = assay: Evaluation of In vitro antifungal activity against Cryptococcus neoformans 87 by broth macro dilution method; format: functional; procedure, shortened: as §2
Candida albicans [10] = assay: Evaluation of In vitro antifungal activity against Candida albicans 60 by broth macro dilution method
Candida parapsilosis [11] = assay: Evaluation of In vitro antifungal activity against Candida parapsilosis ATCC 22019 by broth macro dilution method; format: functional; settings: Lodderomyces parapsilosis; procedure, shortened: as §2
Trichophyton benhamiae = assay: In vitro evaluation of minimum inhibitory concentration against Trichophyton mentagrophytes 23; format: functional, Arthroderma benhamiae; settings: Trichophyton benhamiae; read-out: MIC; procedure, shortened: as §1
Nannizzia gypsea = assay: In vitro evaluation of minimum inhibitory concentration against Microsporum gypseum 22; format: functional; settings: Nannizzia gypsea; read-out: MIC; procedure, shortened: as §1
Kluyveromyces marxianus [12] = assay: Evaluation of In vitro antifungal activity against yeasts by broth macro dilution method; format: functional; procedure, shortened: as §2
Pichia kudriavzevii [13] = assay: Evaluation of In vitro antifungal activity against Candida krusei C64 by broth macro dilution method; format: functional; procedure, shortened: as §2
Pichia kudriavzevii [14] = assay: In vitro evaluation of minimum inhibitory concentration against Candida krusei 70; format: functional; settings: Pichia kudriavzevii; read-out: MIC; procedure, shortened: as §1
Candida albicans [15] = assay: Evaluation of […] antifungal activity against Candida albicans 60 by broth macro dilution method; format: functional; procedure, shortened: as §2
Candida tropicalis [16] = assay: Evaluation of In vitro antifungal activity against Candida tropicalis 50 by broth macro dilution method; format: functional; procedure, shortened: as §2
Mus sp. [17] = assay: In vivo evaluation of % survival rate after peroral administration on 9th day at dose 0.5 mg/kg; format: functional; settings: Mus sp., po
Candida parapsilosis [18] = assay: Evaluation of In vitro antifungal activity against Candida parapsilosis ATCC 141095 by broth macro dilution method; format: functional; settings: Lodderomyces parapsilosis; procedure, shortened: as §2
Mus musculus = assay: In vivo evaluation of % survival rate after peroral administration on 7th day at dose 0.5 mg/kg; format: functional; settings: Mus musculus, po
Candida albicans [19] = assay: Evaluation of In vitro antifungal activity against Candida albicans 2.01 by broth macro dilution method; format: functional; procedure, shortened: as §2
Candida parapsilosis [20] = assay: In vitro evaluation of minimum inhibitory concentration against Candida parapsilosis 61; format: functional; settings: Lodderomyces parapsilosis; read-out: MIC; procedure, shortened: as §1
Candida albicans [21] = assay: Evaluation of In vitro antifungal activity against Candida albicans C56 by broth macro dilution method; format: functional; procedure, shortened: as §2
Candida albicans [22] = assay: In vitro evaluation of minimum inhibitory concentration against Candida albicans 76; format: functional; settings: Candida albicans; read-out: MIC; procedure, shortened: as §1
Candida parapsilosis [23] = assay: Evaluation of In vitro antifungal activity against Candida parapsilosis 2.07 by broth macro dilution method; format: functional; settings: Lodderomyces parapsilosis; procedure, shortened: as §2
Kluyveromyces marxianus [24] = assay: Evaluation of In vitro antifungal activity against Candida pseudotropicalis ATCC 28838 by broth macro dilution method; format: functional; procedure, shortened: as §2
Microsporum canis = assay: In vitro evaluation of minimum inhibitory concentration against Microsporum canis 47; format: functional; settings: Microsporum canis; read-out: MIC; procedure, shortened: as §1
Mus sp. [25] = assay: In vivo evaluation of % survival rate after peroral administration on 3rd day at dose 1 mg/kg; format: functional; settings: Mus sp., po
Mus sp. [26] = assay: In vivo evaluation of % survival rate after peroral administration on 5th day at dose 1 mg/kg; format: functional; settings: Mus sp., po
Cryptococcus neoformans [27] = assay: Evaluation of In vitro antifungal activity against Cryptococcus neoformans 74 by broth macro dilution method; format: functional; procedure, shortened: as §2
Pichia kudriavzevii [28] = assay: Evaluation of In vitro antifungal activity against Candida krusei 70 by broth macro dilution method; format: functional; procedure, shortened: as §2
Mus sp. [29] = assay: In vivo evaluation of % survival rate after peroral administration on 5th day at dose 0.5 mg/kg; format: functional; settings: route oral
[30] = tested on: Meyerozyma guilliermondii; assay: Evaluation of In vitro antifungal activity against Candida guilliermondii 26 by broth macro dilution method; format: functional; procedure, shortened: as §2
Aspergillus niger = assay: In vitro evaluation of minimum inhibitory concentration against Aspergillus niger 18; format: functional; settings: Aspergillus niger; read-out: MIC; procedure, shortened: as §1
Candida albicans [31] = assay: Evaluation of In vitro antifungal activity against Candida albicans ATCC 10231 by broth macro dilution method; format: functional; procedure, shortened: as §2
Nakaseomyces glabratus = assay: Evaluation of In vitro antifungal activity against Torulopsis glabrata 78 by broth macro dilution method; format: functional; procedure, shortened: as §2
Candida parapsilosis [32] = assay: Evaluation of In vitro antifungal activity against Candida parapsilosis C74 by broth macro dilution method; format: functional; settings: Lodderomyces parapsilosis; procedure, shortened: as §2
Candida tropicalis [33] = assay: Evaluation of In vitro antifungal activity against Candida tropicalis 2.11 by broth macro dilution method; format: functional; procedure, shortened: as §2
Aspergillus fumigatus = assay: In vitro evaluation of minimum inhibitory concentration against Aspergillus fumigatus 33; format: functional; settings: Aspergillus fumigatus; read-out: MIC; procedure, shortened: as §1
Candida albicans [34] = assay: Evaluation of In vitro antifungal activity against Candida albicans C52 by broth macro dilution method; format: functional; procedure, shortened: as §2

OC(Cn1cncn1)(Cn1cncn1)c1ccc(F)cc1F [FLUCONAZOLE]
1 µg/mL: MIC (Candida parapsilosis [3]) | MIC (Candida albicans [19]) | MIC (Candida parapsilosis [23]) | MFC (Cryptococcus neoformans [27]) | MIC (Candida tropicalis [33])
> 64 µg/mL: MFC (Candida albicans [1]) | MFC (Candida parapsilosis [3]) | MFC (Candida albicans [5]) | MFC (Candida albicans [7]) | MFC (Cryptococcus neoformans [9]) | MFC (Candida albicans [10]) | MFC (Candida parapsilosis [11]) | MFC (Pichia kudriavzevii [13]) | MFC (Candida tropicalis [16]) | MFC (Candida parapsilosis [18]) | MFC (Candida albicans [19]) | MFC (Candida albicans [21]) | MFC (Candida parapsilosis [23]) | MFC (Pichia kudriavzevii [28]) | MFC (Candida albicans [31]) | MFC (Nakaseomyces glabratus) | MFC (Candida tropicalis [33]) | MFC (Candida albicans [34])
100%: survival at 0.5 mg/kg (Mus sp. [6]) | survival at 1 mg/kg (Mus sp. [25])
4 µg/mL: MIC (Candida parapsilosis [11])
32 µg/mL: MFC (Kluyveromyces marxianus [24]) | MIC (Pichia kudriavzevii [28]) | MIC (Nakaseomyces glabratus)
20%: survival at 0.5 mg/kg (Mus musculus)
90%: survival at 0.5 mg/kg (Mus sp. [29])
2 µg/mL: MIC (Candida parapsilosis [18]) | MIC (Candida albicans [31]) | MFC (Candida parapsilosis [32])
64 µg/mL: MIC (Pichia kudriavzevii [13])
6%: survival at 1 mg/kg (Mus sp. [4])
0.5 µg/mL: MIC (Kluyveromyces marxianus [12]) | MIC (Candida albicans [15]) | MIC (Candida albicans [21]) | MIC (Cryptococcus neoformans [27])
0.25 µg/mL: MIC (Candida albicans [1]) | MIC (Candida albicans [5]) | MIC (Candida albicans [7]) | MIC (Candida parapsilosis [32]) | MIC (Candida albicans [34])
8 µg/mL: MIC (Cryptococcus neoformans [9]) | MIC (Candida tropicalis [16]) | MIC [30]
10 µg/mL: MIC [8]
52%: survival at 1 mg/kg (Mus sp. [2])
96%: survival at 1 mg/kg (Mus sp. [26])
40 µg/mL: MIC (Candida albicans [22])
> 80 µg/mL: MIC (Trichophyton rubrum) | MIC (Aspergillus flavus) | MIC (Trichophyton benhamiae) | MIC (Nannizzia gypsea) | MIC (Pichia kudriavzevii [14]) | MIC (Microsporum canis) | MIC (Aspergillus niger) | MIC (Aspergillus fumigatus)
10%: survival at 0.5 mg/kg (Mus sp. [17])
20 µg/mL: MIC (Candida parapsilosis [20])

Reference: ChEMBL document CHEMBL1128448, “Synthesis and antifungal activity of new azole derivatives containing an N-acylmorpholine ring” (1995)
